A word on the IC50: it is the midpoint of a concentration-inhibition curve.

Data set [1] in a line: Cytotoxicity against human L3.6PL cells incubated for 24 hrs measured after 5 day. It is filed as functional, cell-based. The method, boiled down:
(§1)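 Cells seeded 1000/well, adhered overnight, then serum-free medium with or without plasmin, trypsin, cathepsin B or papain (0.2 U/well), aprotinin (5 µM) or protease inhibitor cocktail (1X). Prodrug 2000–1 nM final, 24 h; then complete medium up to 5 days or control 80% confluence. Formalin fixed, crystal violet, A582; % of control fit to variable-slope sigmoid for IC50.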

In data set [2] the test system is MIA PaCa-2. The data set is described as follows: Cytotoxicity against human MIAPaCa2 cells incubated for 24 hrs measured after 5 days in presence of 0.2 U cathepsin B. The format is functional, cell-based. The method, boiled down: as §1
Data set [3] in a line: Prodrug conversion assessed as release dozax at 50 uM at pH 7.4 in PBS buffer in presence of human plasmin after 2 hrs by RP-HPLC. It is filed as ADME. The settings on record: pH 7.4, 2 h. The method, boiled down: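 50 µM prodrug with 1.2 µg/mL human plasmin in PBS pH 7.4 at 37 °C. Samples taken over time, ethanol-quenched, analysed by RP-HPLC at 480 nm for prodrug and dox; repeated runs fit to single-exponential association model.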

The test system of data set [4] is BXPC-3. The experiment in a line: Cytotoxicity against human BxPC3 cells incubated for 24 hrs measured after 5 days. It is filed as functional, cell-based. The method, boiled down: as §1
Data set [5] is described as follows: Cytotoxicity against doxorubicin-resistant human NCI-ADR-RES.cells incubated for 24 hrs measured after 5 days in presence of 0.2 U human plasmin. It is filed as functional, cell-based. The method, boiled down:
as §1

Data set [6] deals with Plasminogen (Homo sapiens) (UniProt P00747). The data set is described as follows: Activity of human plasmin assessed as enzyme catalytic efficiency for compound hydrolysis at 50 uM at pH 7.4 in PBS buffer by RP-HPLC. In a few lines: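 Michaelis-Menten kinetics, substrate 10–400 µM at 37 °C. Plasmin: 0.2 U, PBS pH 7.4, 4 min. Cathepsin B: 0.08 U, PBS-NAC pH 6.5, 20 min. Quenched with equal volume ethanol, −20 °C ≥2 h, centrifuged, supernatant RP-HPLC at 480 nm. Rates (µM/min) fit by non-linear least squares; triplicates.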
Chain of Plasminogen (Homo sapiens) (P00747 97-580 limits assumed): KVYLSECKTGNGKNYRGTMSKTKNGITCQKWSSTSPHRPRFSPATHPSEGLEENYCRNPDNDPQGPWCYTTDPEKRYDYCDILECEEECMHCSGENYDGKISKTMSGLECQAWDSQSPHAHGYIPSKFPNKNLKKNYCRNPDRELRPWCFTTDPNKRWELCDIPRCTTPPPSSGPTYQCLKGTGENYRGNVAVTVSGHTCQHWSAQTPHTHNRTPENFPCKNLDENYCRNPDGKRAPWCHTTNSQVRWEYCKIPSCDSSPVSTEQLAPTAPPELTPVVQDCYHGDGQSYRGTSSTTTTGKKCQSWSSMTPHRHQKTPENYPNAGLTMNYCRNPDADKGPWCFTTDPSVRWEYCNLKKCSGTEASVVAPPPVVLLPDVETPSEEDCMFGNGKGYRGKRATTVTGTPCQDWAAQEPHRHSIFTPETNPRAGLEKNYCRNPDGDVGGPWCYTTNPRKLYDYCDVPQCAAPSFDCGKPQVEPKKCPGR
Chain of Plasminogen (Homo sapiens) (P00747 581-810 limits assumed): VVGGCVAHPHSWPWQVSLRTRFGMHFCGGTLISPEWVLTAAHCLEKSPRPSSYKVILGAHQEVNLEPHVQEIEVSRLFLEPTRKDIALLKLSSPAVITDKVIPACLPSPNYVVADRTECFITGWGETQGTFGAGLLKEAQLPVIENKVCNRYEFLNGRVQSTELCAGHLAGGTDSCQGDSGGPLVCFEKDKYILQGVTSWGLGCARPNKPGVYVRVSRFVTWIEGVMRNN

The test system of data set [7] is MIA PaCa-2. The experiment in a line: Drug uptake in human MIAPaCa2 cells increase in compound uptake-induced anthracycline fluorescence in absence of plasmin at 0.5 uM up to 5 hrs by flow cytometry relative to untreated control. It is filed as ADME, cell-based. The settings on record: mia paca-2, 5 h. The method, boiled down:
(§2)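 MCF-7 or MiaPaCa-2 plated 250,000/well, adhered overnight, switched to serum-free medium with 0.5 µM prodrug alone or plus 0.2 U human plasmin (final) for up to 5 h. Trypsinised cells read by flow cytometry (FL3) for anthracycline fluorescence; mean values expressed as fold over untreated cells.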
(A flow cytometer gives signals particle by particle.)

Data set [8] is described as follows: Cytotoxicity against doxorubicin-resistant human NCI-ADR-RES cells incubated for 24 hrs measured after 5 day. The format is functional, cell-based. In a few lines: as §1
Data set [9] concerns SHP77. The data set is described as follows: Cytotoxicity against human doxorubicin-resistant SHP77 cells incubated for 24 hrs measured after 5 days. The format is functional, cell-based. The method, boiled down:
as §1

Data set [10] deals with Plasminogen (Homo sapiens) (UniProt P00747). The data set is described as follows: Activity of human plasmin assessed as compound hydrolysis measuring enzyme specific activity at 50 uM at pH 7.4 in PBS buffer by RP-HPLC. In a few lines:
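Specific activity from hydrolysis time courses at 37 °C with 50 µM substrate. Plasmin in PBS pH 7.4; cathepsin B diluted two-fold in PBS-NAC, reacted in PBS-NAC (10 mM N-acetylcysteine) pH 6.5. Ethanol-quenched aliquots, protein precipitated at −20 °C, RP-HPLC at 480 nm tracking dox release. Linear least-squares slope used; 1 U = 1 µM substrate hydrolysed per min.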

Data set [11] relates to MCF7. The data set is described as follows: Cytotoxicity against human MCF7 cells incubated for 24 hrs measured after 5 days in presence of 0.2 U papain. It is filed as functional, cell-based. The method, boiled down:
as §1

For data set [12], the system named is MCF7. The data set is described as follows: Cytotoxicity against human MCF7 cells incubated for 24 hrs measured after 5 days in presence of 5 uM aprotinin. The format is functional, cell-based. In a few lines: as §1
The subject of data set [13] is MIA PaCa-2. The data set is described as follows: Drug uptake in human MIAPaCa2 cells increase in compound uptake-induced anthracycline fluorescence in presence of plasmin at 0.5 uM after 4 to 5 hrs by flow cytometry relative to untreated control. The format is ADME, cell-based. To be noted: mia paca-2, 0.5 µM. In a few lines: as §2
Data set [14] has as its system Plasma. The experiment in a line: Stability in human plasma assessed as doxorubicin production at 50 uM incubated over 24 hrs by RP-HPLC. It is filed as ADME, cell-free. The method, boiled down: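 Prodrug diluted to 50 µM final in undiluted plasma from healthy human donors, 37 °C for 24 h. Aliquots at 0.25, 1, 3, 8, 12 and 24 h were quenched with equal-volume ethanol and held at −20 °C overnight; protein was spun out. Supernatant run on RP-HPLC; percent prodrug and dox taken from relative 480 nm absorbance, counting all 480 nm species; triplicate.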

Data set [15] deals with MCF7. The experiment in a line: Cytotoxicity against human MCF7 cells incubated for 24 hrs measured after 5 days in presence of 0.2 U plasmin. The format is functional, cell-based. In a few lines: as §1
Data set [16] is described as follows: Cytotoxicity against human L3.5 cells incubated for 24 hrs measured after 5 day. It is filed as functional, cell-based. The method, boiled down:
as §1

Structures are written as SMILES.

On to `COc1cccc2c1C(=O)c1c(O)c3c(c(O)c1C2=O)C[C@@](O)(C(=O)CO)C[C@@H]3O[C@H]1C[C@H]2[C@H](OCN2C(=O)OCc2ccc(NC(=O)[C@H](CCCCN)NC(=O)[C@H](Cc3ccccc3)NC(=O)[C@@H](C)NC(=O)CNC(C)=O)cc2)[C@H](C)O1.O=P(O)(O)O`, for which the IC50 in data set [1] is 316 nM; in data set [2] it was 158 nM; in [4] it was 1000 nM; in data set [5] it was 11.7 nM; in data set [8] it was 912 nM; in data set [9], 1580 nM. Also, the 50% inhibitory concentration (IC50) is 60.3 nM in [11], 295 nM in [12], 26.9 nM in data set [15] and 224 nM in data set [16]. Besides, in data set [3], the Drug metabolism result is recorded as “Active”. Moreover, the Activity worked out at 1.43 ×10⁴ /M/s in [6] and 1940 U/mg in data set [10]. The “fold change (FC)” value in [7] was determined as 2; in [13], 7. Moreover, the Stability result in [14] is on record as “Stable”.

Values taken from ChEMBL document CHEMBL2169769, “Synthesis and biological characterization of protease-activated prodrugs of doxazolidine” (J Med Chem, 2012).
